SDO1 yeast rescue – compounds rescuing growth of sdo1-depleted yeast, bone marrow failure model | z-score at 10 µM | hit rate 0.21% among 140,000 | S. cerevisiae sdo1-depleted JHY4D growth rescue, OD600 30 h; hits give high values; pdr5 snq2 efflux-pump mutant strain;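 active = z-score above 3 at both the 24 hr and the 30 hr optical density reads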;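 note: z-score against mean and SD of all compound wells on the same plate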
Ins promoter up – MIN6 insulin promoter up-regulation. hit rate 0.3% among 190,000. MIN6 insulin promoter-GFP reporter, high-content imaging; hits give high values. z-score at 5 µM;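 active = z-score above 3 at 5 µM with at least 500 cells counted in the well; inconclusive = wells under 500 cells, flagged as cytotoxic or low count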
ABCB1 block – blocks JC-1 efflux by human ABCB1 transporter | P08183 | CCRF-Adr cells, flow cytometry | inhibition, % at 6.6 µM | hit rate 0.067% among 190,000 | AID 1326; in the data active = inhibition above about 40%;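 note: 0% = vehicle and 100% = reference inhibitor; higher value means more JC-1 retained so stronger ABCB1 efflux block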
ABCG2 block – human ABCG2 inhibition, ABCB1 as counter-screen | inhibition, % at 6.6 µM | Q9UNQ0 | hit rate 0.1% among 190,000 | IgMXP3 cells, JC-1 efflux, flow cytometry;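 active = inhibition above 80%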;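 note: 0% = DMSO and 100% = nicardipine control wells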
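Assay system – ABCG2 IgMXP3 and barcoded ABCB1 CCRF-Adr cell mix · Input – 3 million cells/mL in well · Reagent – JC-1 fluorescent substrate · Compound – single test compound dose, 6.6 µM final · Timing – 10 min exposure at 25 °C with rotation, no wash · Detection – flow cytometry of retained JC-1 fluorescence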
ROMK primary – modulates human ROMK potassium channel activity; AID 1918; Tet-inducible ROMK, thallium flux fluorescence; actives lie on both sides; hit rate 2% among 130,000; P48048; B-score at 10 µM;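 active = signal ratio slope over the read window, or its plate-corrected B-score, at least 3 SD from the plate mean, either direction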;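 note: B-score of the F/F0 ratio slope over 7 to 12 s after thallium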
Autophagy HCS – modulators of autophagy. MEF GFP-LC3 puncta imaging; test concentration mostly 10 µM. calls only at 10 µM (by protocol). hit rate 0.98% among 190,000;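 active = percentage of spot-positive cells more than 3 SD above its plate mean, without a fluorescence outlier flag or 80% toxicity; inconclusive = no clear call, values can overlap the other calls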;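 note: spot-positive cell cutoff set from DMSO-treated cells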
ABCB1 single pt – confirmation of human ABCB1 transporter inhibitors, ABCG2 counter-screen; shares compounds with ABCG2 block; CCRF-Adr cells, JC-1 efflux, flow cytometry; inhibition, % at 6.6 µM; hit rate 7% among 270; AID 1451;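 active = inhibition of pump activity above 50%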;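 note: 0% = DMSO and 100% = nicardipine full pump inhibition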
ABCG2 single pt – confirmation of human ABCG2 transporter inhibitors, ABCB1 counter-screen. shares compounds with ABCG2 block. IgMXP3 cells, JC-1 efflux, flow cytometry. inhibition, % at 6.6 µM. hit rate 6% among 270. AID 1453;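 active = inhibition above 50%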;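 note: 0% = DMSO wells and 100% = nicardipine pump inhibitor wells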
IgMXP3 autofluor – IgMXP3 autofluorescence flag for ABCG2 confirmation; shares compounds with ABCG2 block; hit rate 30% among 270; IgMXP3 cells, compound autofluorescence 488/530 nm, flow; hits give high values; fluorescence at 6.6 µM;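 active = fluorescence in ABCG2-expressing cells above the plate's control-well mean plus 3 SD, cut at about 15 in these data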;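 note: median cell fluorescence with compound minus that of DMSO-treated control cells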
CCRF-Adr fluor – CCRF-Adr autofluorescence flag for ABCB1 confirmation; shares compounds with ABCG2 block; CCRF-Adr cells, compound autofluorescence 488/530 nm, flow cytometry; hits give high values; fluorescence at 6.6 µM; hit rate 30% among 270;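 active = fluorescence beyond the plate control mean plus 3 SD, with a fluorescence-to-maximum score over 2, cut at about 25 in these data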
The depositor's hits bear a star; i = inactive; ? = inconclusive; · = no result shown; + = active, no number. A selection: hits, their analogues and other compounds. The true share with any hit is near 2.3%.

SMILES	SDO1 yeast rescue	Ins promoter up	ABCB1 block	ABCG2 block	ROMK primary	Autophagy HCS	ABCB1 single pt	ABCG2 single pt	IgMXP3 autofluor	CCRF-Adr fluor
CCCS(=O)(=O)c1c(S(=O)(=O)CCC)c2cnccn2c1C(=O)c1ccc(F)cc1	0.04	-0.71	2	2	0.16	i	·	·	·	·
Cc1ccc(C(=O)c2cc([N+](=O)[O-])ccc2N2CCOCC2)cc1	1.1	0.15	1	9	·	i	·	·	·	·
CCSC1=NCCN1C(=O)C(C)(C)Oc1ccc(Cl)cc1	·	-0.15	0	2	0.34	i	·	·	·	·
CCOc1ccc(NC(=O)CCN2CCN(S(=O)(=O)c3ccc(OC)cc3)CC2)cc1	1.3	-0.01	1	10	-0.49	i	·	·	·	·
COc1ccc(NC(=O)c2ccc(CNS(=O)(=O)c3cccc(OC)c3)cc2)cc1	-1.1	0.3	0	0	-0.047	i	·	·	·	·
CCc1cccc(CC)c1NC(=O)c1cc(CN2C(=O)c3ccccc3C2=O)ccc1OC	0.52	0.51	57*	96*	·	i	32	19	-1.7	0.21
COc1cc(OC)cc(C(=O)N[C@H](C(=O)Nc2nc(-c3cc(OC)ccc3OC)cs2)C(C)C)c1	·	-0.7	5	47	-0.22	i	6	35	-1.8	-3.8
COc1cccc(CN(c2ccc3c(c2)CCC3)S(=O)(=O)c2ccc(-n3cnnn3)c(OC)c2)c1	-0.63	0.42	7	6	0.057	i	·	·	·	·
COc1ccccc1CNC(=O)c1cc2sccc2n1C	-0.56	·	2	96*	·	i	3	16	-0.94	0.51
Cc1ccnc(N/C=C(\C#N)c2nc(-c3cccc(Br)c3)cs2)c1	-2	·	47*	43	·	+	16	9	42*	161*
Cc1sc2ncn(CCn3cnc4sc(C)c(C)c4c3=O)c(=O)c2c1C	-0.43	-1.2	4	17	-0.05	i	·	·	·	·
C#CC[N+](C)(C)CCN1C(=O)C2C(c3ccccc3)C=CC(c3ccccc3)C2C1=O (stereo not drawn)	·	-0.64	0	-1	0.42	i	·	·	·	·
Cc1cc(C)cc(C(=O)NC(CC(N)=O)c2ccc(NC3CCCCC3)c([N+](=O)[O-])c2)c1 (stereo not drawn)	·	-0.03	·	·	·	·	·	·	·	·
COCCn1c(C)cc(C(=O)CSc2nc(C)cc(C)c2C#N)c1C	-0.88	0.24	3	97*	·	i	7	29	24*	19
COC(=O)c1ccc(Oc2nc(Nc3ccc(C)c(C)c3)nc(N(C)C)n2)cc1	-1.1	-0.47	2	6	-1.1	i	·	·	·	·
Cc1c(Cl)c([N+](=O)[O-])nn1CCCC(=O)Nc1cc(Oc2ccccc2)cc([N+](=O)[O-])c1	0.34	-0.31	2	85*	·	i	18	31	-0.99	-1.8
CCOC(=O)CSc1nc2cc(C)cc(C)c2cc1C#N	-1.8	1.1	2	99*	0.027	i	1	16	61*	0.71
CCCN1C(=O)/C(=C/C=C2\N(CC)c3ccccc3C2(C)C)SC1=S	-1	·	70*	46	·	+	19	-13	96*	193*
COc1ccc(Cl)cc1NC(=O)COC(=O)CCCN1C(=O)c2ccccc2C1=O	-0.18	0.37	2	3	·	i	1	20	-1.4	0.16
COc1ccccc1Nc1nc2nonc2nc1N1CCCCC1C (stereo not drawn)	-1.3	-1.6	12	87*	-0.33	i	19	29	30*	-0.79
Nc1c(-c2ccccc2)c(CSc2nc3ccccc3[nH]2)nn1-c1ccc(Cl)cc1	-0.53	-0.7	43*	28	-0.63	i	29	25	-0.69	-3
CCn1c(=N)n(CC(O)c2ccco2)c2ccccc21 (stereo not drawn)	-0.11	0.83	0	3	·	i	·	·	·	·
CCN(CC)c1nc(-c2cccc(OC)c2O)nc2ccccc12	-1.7	-0.35	8	83*	0.49	i	25	24	17*	108*

High-throughput results: PubChem, several laboratories
